Laboratory results reported in ChEMBL document CHEMBL1275458, “First molecular characterization of group B streptococci with reduced penicillin susceptibility” (2008).
Values after ≈ are worked out from the molar mass of the structure shown.

tested on: Streptococcus agalactiae; assay: Antimicrobial activity against penicillin-resistant Streptococcus agalactiae B503 by agar dilution method; format: functional
In short: (§1)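 Agar dilution MICs run per the CLSI recommendation. S. pneumoniae ATCC 49619 was included as the quality control strain. β-lactams tested were penicillin G, penicillin V, ampicillin, oxacillin, cefazolin, cefepime, cefotaxime, ceftizoxime and meropenem. Test strains were S. agalactiae clinical sputum isolates and ATCC strains BAA-611 and 12403.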

In order of falling MIC:
1. CO/N=C(\C(=O)N[C@@H]1C(=O)N2C(C(=O)[O-])=C(C[N+]3(C)CCCC3)CS[C@H]12)c1csc(N)n1 [CEFEPIME]  0.25 µg/mL (≈ 0.52 µM)
2. C[C@@H](O)[C@H]1C(=O)N2C(C(=O)O)=C(S[C@@H]3CN[C@H](C(=O)N(C)C)C3)[C@H](C)[C@H]12 [MEROPENEM]  0.12 µg/mL (≈ 0.313 µM)

tested on: Streptococcus pneumoniae; assay: Antimicrobial activity against Streptococcus pneumoniae ATCC 49619 by agar dilution method; format: functional
In short: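 MIC by agar dilution per CLSI recommendations. The strain is a penicillin-susceptible S. pneumoniae quality-control strain, run alongside the clinical GBS isolates. β-lactams tested were penicillin G, penicillin V, ampicillin, oxacillin, cefazolin, cefepime, cefotaxime, ceftizoxime and meropenem.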

In order of rising MIC:
1. CO/N=C(\C(=O)N[C@@H]1C(=O)N2C(C(=O)[O-])=C(C[N+]3(C)CCCC3)CS[C@H]12)c1csc(N)n1 [CEFEPIME]  0.03 µg/mL (≈ 0.0624 µM)
2. C[C@@H](O)[C@H]1C(=O)N2C(C(=O)O)=C(S[C@@H]3CN[C@H](C(=O)N(C)C)C3)[C@H](C)[C@H]12 [MEROPENEM]  0.06 µg/mL (≈ 0.156 µM)

tested on: Streptococcus agalactiae; assay: Antimicrobial activity against penicillin-resistant Streptococcus agalactiae B10 by agar dilution method; format: functional; in short: as §1

In order of rising MIC:
1. C[C@@H](O)[C@H]1C(=O)N2C(C(=O)O)=C(S[C@@H]3CN[C@H](C(=O)N(C)C)C3)[C@H](C)[C@H]12 [MEROPENEM]  0.06 µg/mL (≈ 0.156 µM)
2. CO/N=C(\C(=O)N[C@@H]1C(=O)N2C(C(=O)[O-])=C(C[N+]3(C)CCCC3)CS[C@H]12)c1csc(N)n1 [CEFEPIME]  0.25 µg/mL (≈ 0.52 µM)

tested on: Streptococcus agalactiae; assay: Antimicrobial activity against penicillin-resistant Streptococcus agalactiae ATCC BAA-611 harboring PBP-2X V405A mutant gene by agar dilution method; format: functional; in short: as §1

In order of falling MIC:
1. CO/N=C(\C(=O)N[C@@H]1C(=O)N2C(C(=O)[O-])=C(C[N+]3(C)CCCC3)CS[C@H]12)c1csc(N)n1 [CEFEPIME]  0.5 µg/mL (≈ 1.04 µM)
2. C[C@@H](O)[C@H]1C(=O)N2C(C(=O)O)=C(S[C@@H]3CN[C@H](C(=O)N(C)C)C3)[C@H](C)[C@H]12 [MEROPENEM]  0.12 µg/mL (≈ 0.313 µM)

tested on: Streptococcus agalactiae; assay: Antimicrobial activity against penicillin-resistant Streptococcus agalactiae B6 by agar dilution method; format: functional; in short: as §1

In order of rising MIC:
1. C[C@@H](O)[C@H]1C(=O)N2C(C(=O)O)=C(S[C@@H]3CN[C@H](C(=O)N(C)C)C3)[C@H](C)[C@H]12 [MEROPENEM]  0.06 µg/mL (≈ 0.156 µM)
2. CO/N=C(\C(=O)N[C@@H]1C(=O)N2C(C(=O)[O-])=C(C[N+]3(C)CCCC3)CS[C@H]12)c1csc(N)n1 [CEFEPIME]  0.25 µg/mL (≈ 0.52 µM)

tested on: Streptococcus agalactiae; assay: Antimicrobial activity against penicillin-resistant Streptococcus agalactiae B514 by agar dilution method; format: functional; in short: as §1

In order of rising MIC:
1. C[C@@H](O)[C@H]1C(=O)N2C(C(=O)O)=C(S[C@@H]3CN[C@H](C(=O)N(C)C)C3)[C@H](C)[C@H]12 [MEROPENEM]  0.25 µg/mL (≈ 0.652 µM)
2. CO/N=C(\C(=O)N[C@@H]1C(=O)N2C(C(=O)[O-])=C(C[N+]3(C)CCCC3)CS[C@H]12)c1csc(N)n1 [CEFEPIME]  0.5 µg/mL (≈ 1.04 µM)

tested on: Streptococcus agalactiae; assay: Antimicrobial activity against penicillin-resistant Streptococcus agalactiae B68 by agar dilution method; format: functional; in short: as §1

In order of rising MIC:
1. C[C@@H](O)[C@H]1C(=O)N2C(C(=O)O)=C(S[C@@H]3CN[C@H](C(=O)N(C)C)C3)[C@H](C)[C@H]12 [MEROPENEM]  0.12 µg/mL (≈ 0.313 µM)
2. CO/N=C(\C(=O)N[C@@H]1C(=O)N2C(C(=O)[O-])=C(C[N+]3(C)CCCC3)CS[C@H]12)c1csc(N)n1 [CEFEPIME]  0.5 µg/mL (≈ 1.04 µM)

tested on: Streptococcus agalactiae; assay: Antimicrobial activity against penicillin-resistant Streptococcus agalactiae B7 by agar dilution method; format: functional; in short: as §1

In order of falling MIC:
1. C[C@@H](O)[C@H]1C(=O)N2C(C(=O)O)=C(S[C@@H]3CN[C@H](C(=O)N(C)C)C3)[C@H](C)[C@H]12 [MEROPENEM]  0.25 µg/mL (≈ 0.652 µM)
2. CO/N=C(\C(=O)N[C@@H]1C(=O)N2C(C(=O)[O-])=C(C[N+]3(C)CCCC3)CS[C@H]12)c1csc(N)n1 [CEFEPIME]  0.25 µg/mL (≈ 0.52 µM)

tested on: Streptococcus agalactiae; assay: Antimicrobial activity against penicillin-resistant Streptococcus agalactiae B12 by agar dilution method; format: functional; in short: as §1

In order of rising MIC:
1. C[C@@H](O)[C@H]1C(=O)N2C(C(=O)O)=C(S[C@@H]3CN[C@H](C(=O)N(C)C)C3)[C@H](C)[C@H]12 [MEROPENEM]  0.25 µg/mL (≈ 0.652 µM)
2. CO/N=C(\C(=O)N[C@@H]1C(=O)N2C(C(=O)[O-])=C(C[N+]3(C)CCCC3)CS[C@H]12)c1csc(N)n1 [CEFEPIME]  0.5 µg/mL (≈ 1.04 µM)

tested on: Streptococcus agalactiae; assay: Antimicrobial activity against penicillin-resistant Streptococcus agalactiae B502 by agar dilution method; format: functional; in short: as §1

In order of falling MIC:
1. CO/N=C(\C(=O)N[C@@H]1C(=O)N2C(C(=O)[O-])=C(C[N+]3(C)CCCC3)CS[C@H]12)c1csc(N)n1 [CEFEPIME]  0.5 µg/mL (≈ 1.04 µM)
2. C[C@@H](O)[C@H]1C(=O)N2C(C(=O)O)=C(S[C@@H]3CN[C@H](C(=O)N(C)C)C3)[C@H](C)[C@H]12 [MEROPENEM]  0.25 µg/mL (≈ 0.652 µM)

tested on: Streptococcus agalactiae; assay: Antimicrobial activity against penicillin-resistant Streptococcus agalactiae B60 by agar dilution method; format: functional; in short: as §1

In order of falling MIC:
1. CO/N=C(\C(=O)N[C@@H]1C(=O)N2C(C(=O)[O-])=C(C[N+]3(C)CCCC3)CS[C@H]12)c1csc(N)n1 [CEFEPIME]  0.25 µg/mL (≈ 0.52 µM)
2. C[C@@H](O)[C@H]1C(=O)N2C(C(=O)O)=C(S[C@@H]3CN[C@H](C(=O)N(C)C)C3)[C@H](C)[C@H]12 [MEROPENEM]  0.12 µg/mL (≈ 0.313 µM)

tested on: Streptococcus agalactiae; assay: Antimicrobial activity against penicillin-resistant Streptococcus agalactiae B40 by agar dilution method; format: functional; in short: as §1

In order of falling MIC:
1. CO/N=C(\C(=O)N[C@@H]1C(=O)N2C(C(=O)[O-])=C(C[N+]3(C)CCCC3)CS[C@H]12)c1csc(N)n1 [CEFEPIME]  0.25 µg/mL (≈ 0.52 µM)
2. C[C@@H](O)[C@H]1C(=O)N2C(C(=O)O)=C(S[C@@H]3CN[C@H](C(=O)N(C)C)C3)[C@H](C)[C@H]12 [MEROPENEM]  0.06 µg/mL (≈ 0.156 µM)

tested on: Streptococcus agalactiae; assay: Antimicrobial activity against penicillin-susceptible Streptococcus agalactiae ATCC 12403 by agar dilution method

In order of falling MIC:
1. CO/N=C(\C(=O)N[C@@H]1C(=O)N2C(C(=O)[O-])=C(C[N+]3(C)CCCC3)CS[C@H]12)c1csc(N)n1 [CEFEPIME]  0.06 µg/mL (≈ 0.125 µM)
2. C[C@@H](O)[C@H]1C(=O)N2C(C(=O)O)=C(S[C@@H]3CN[C@H](C(=O)N(C)C)C3)[C@H](C)[C@H]12 [MEROPENEM]  0.03 µg/mL (≈ 0.0782 µM)

tested on: Streptococcus agalactiae; assay: Antimicrobial activity against penicillin-resistant Streptococcus agalactiae B513 by agar dilution method; format: functional; in short: as §1

In order of rising MIC:
1. C[C@@H](O)[C@H]1C(=O)N2C(C(=O)O)=C(S[C@@H]3CN[C@H](C(=O)N(C)C)C3)[C@H](C)[C@H]12 [MEROPENEM]  0.25 µg/mL (≈ 0.652 µM)
2. CO/N=C(\C(=O)N[C@@H]1C(=O)N2C(C(=O)[O-])=C(C[N+]3(C)CCCC3)CS[C@H]12)c1csc(N)n1 [CEFEPIME]  1 µg/mL (≈ 2.08 µM)

tested on: Streptococcus agalactiae; assay: Antimicrobial activity against penicillin-susceptible Streptococcus agalactiae ATCC BAA-611 by agar dilution method

In order of falling MIC:
1. CO/N=C(\C(=O)N[C@@H]1C(=O)N2C(C(=O)[O-])=C(C[N+]3(C)CCCC3)CS[C@H]12)c1csc(N)n1 [CEFEPIME]  0.06 µg/mL (≈ 0.125 µM)
2. C[C@@H](O)[C@H]1C(=O)N2C(C(=O)O)=C(S[C@@H]3CN[C@H](C(=O)N(C)C)C3)[C@H](C)[C@H]12 [MEROPENEM]  0.03 µg/mL (≈ 0.0782 µM)

tested on: Streptococcus agalactiae; assay: Antimicrobial activity against penicillin-resistant Streptococcus agalactiae B516 by agar dilution method; format: functional; in short: as §1

In order of rising MIC:
1. C[C@@H](O)[C@H]1C(=O)N2C(C(=O)O)=C(S[C@@H]3CN[C@H](C(=O)N(C)C)C3)[C@H](C)[C@H]12 [MEROPENEM]  0.12 µg/mL (≈ 0.313 µM)
2. CO/N=C(\C(=O)N[C@@H]1C(=O)N2C(C(=O)[O-])=C(C[N+]3(C)CCCC3)CS[C@H]12)c1csc(N)n1 [CEFEPIME]  0.5 µg/mL (≈ 1.04 µM)

tested on: Streptococcus agalactiae; assay: Antimicrobial activity against penicillin-resistant Streptococcus agalactiae B8 by agar dilution method; format: functional; in short: as §1

In order of falling MIC:
1. CO/N=C(\C(=O)N[C@@H]1C(=O)N2C(C(=O)[O-])=C(C[N+]3(C)CCCC3)CS[C@H]12)c1csc(N)n1 [CEFEPIME]  0.5 µg/mL (≈ 1.04 µM)
2. C[C@@H](O)[C@H]1C(=O)N2C(C(=O)O)=C(S[C@@H]3CN[C@H](C(=O)N(C)C)C3)[C@H](C)[C@H]12 [MEROPENEM]  0.12 µg/mL (≈ 0.313 µM)

tested on: Streptococcus agalactiae; assay: Antimicrobial activity against penicillin-resistant Streptococcus agalactiae ATCC BAA-611 harboring PBP-2X Q557E mutant gene by agar dilution method; format: functional; in short: as §1

In order of falling MIC:
1. CO/N=C(\C(=O)N[C@@H]1C(=O)N2C(C(=O)[O-])=C(C[N+]3(C)CCCC3)CS[C@H]12)c1csc(N)n1 [CEFEPIME]  0.5 µg/mL (≈ 1.04 µM)
2. C[C@@H](O)[C@H]1C(=O)N2C(C(=O)O)=C(S[C@@H]3CN[C@H](C(=O)N(C)C)C3)[C@H](C)[C@H]12 [MEROPENEM]  0.12 µg/mL (≈ 0.313 µM)

tested on: Streptococcus agalactiae; assay: Antimicrobial activity against penicillin-resistant Streptococcus agalactiae B1 by agar dilution method; format: functional; in short: as §1

In order of falling MIC:
1. CO/N=C(\C(=O)N[C@@H]1C(=O)N2C(C(=O)[O-])=C(C[N+]3(C)CCCC3)CS[C@H]12)c1csc(N)n1 [CEFEPIME]  0.5 µg/mL (≈ 1.04 µM)
2. C[C@@H](O)[C@H]1C(=O)N2C(C(=O)O)=C(S[C@@H]3CN[C@H](C(=O)N(C)C)C3)[C@H](C)[C@H]12 [MEROPENEM]  0.06 µg/mL (≈ 0.156 µM)
